Measured values from different studies.
Lines come from different studies, so protocols differ.
Effect on: cell growth or viability

SMILES	cell line	assay	setting	IC50
CCCCn1cnc2ccc(-c3ccc(NC(=O)Nc4ccc(C(F)(F)F)cc4)nc3)cc2c1=O	NCI-H1975	CCK-8	72 h	6.85 µM
O=C(Nc1ccc(F)cc1)Nc1nc2cc(-c3ccc4ncn(CCN5CCOCC5)c(=O)c4c3)ccc2s1	NCI-H1975	MTT	72 h	4.31 µM
Nc1ccn([C@@H]2O[C@H](CO)[C@@H](O)C2(F)F)c(=O)n1	HEK293	MTT	48 h	17.4 µg/mL
c1ccc(Oc2ccc(Nc3c4c(nc5ccccc35)CCC4)cc2)cc1	HEK293	resazurin	72 h	11.2 µM
COc1cc(C2C3=C(COC3=O)N(CCO)c3cc4c(cc32)CCC4)cc(OC)c1OC (centres unmarked)	HEK293	ATP luminescence	48 h	1.55 µM
CN(C)C(=O)c1cc2cnc(Nc3ccc(-c4ccc5c(=O)cc(N6CCOCC6)oc5c4)cc3)nc2n1C1CCCC1	HEK293	ATP luminescence	72 h	0.55 µM
CN1CCC(NC2CCc3[nH]c4c(C(N)=O)ccc(-c5ccccc5Cl)c4c3C2)CC1 (centres unmarked)	Pfeiffer		96 h	0.0257 µM
CCCCCC(=O)Nc1ccc(-c2ccc3ncn(CCC)c(=O)c3c2)cn1	NCI-H1975	CCK-8	72 h	0.074 µM
COc1ccc(NC(=O)Nc2nc3cc(-c4ccc5ncn(CCN6CCOCC6)c(=O)c5c4)ccc3s2)cc1	NCI-H1975	MTT	72 h	> 20 µM
CCCCC(=O)Nc1ccc(-c2ccc3ncn(CCC)c(=O)c3c2)cc1	NCI-H1975	CCK-8	72 h	9.81 µM
Cc1ncsc1-c1ccc(CNC(=O)[C@@H]2C[C@@H](O)CN2C(=O)[C@@H](NC(=O)C2(F)CC2)C(C)(C)C)c(OCCOc2ccc(CN3CCN(c4cc(-c5ccccc5O)nnc4N)CC3)cc2)c1	HCC515	ATP luminescence	7 days	0.261 µM
CCCCC(=O)Nc1ccc(-c2ccc3ncn(CC4CC4)c(=O)c3c2)cn1	NCI-H1975	CCK-8	72 h	0.079 µM
O=C(Nc1ccc(Cl)cc1)Nc1nc2cc(-c3ccc4ncn(CCN5CCOCC5)c(=O)c4c3)ccc2s1	NCI-H1975	MTT	72 h	> 20 µM
CCCCC(=O)Nc1ccc(-c2ccc3ncn(CCC)c(=O)c3c2)c(C)n1	NCI-H1975	CCK-8	72 h	5.44 µM
O=C(NCc1ccccc1)Nc1nc2cc(-c3ccc4ncn(Cc5ccccc5)c(=O)c4c3)ccc2s1	NCI-H1975	MTT	72 h	> 20 µM
COC[C@H](NC(=O)c1ccn(S(C)(=O)=O)c1)C(=O)Nc1nc(-c2cccc(N3C[C@@H](C)O[C@@H](C)C3)n2)cs1	HCC515	ATP luminescence	7 days	0.119 µM
O=C(Nc1cccc(F)c1)Nc1nc2cc(-c3ccc4ncn(Cc5ccccc5)c(=O)c4c3)ccc2s1	NCI-H1975	MTT	72 h	> 20 µM
CCOc1ccc(Nc2c3c(nc4ccccc24)CCC3)cc1	HEK293	resazurin	72 h	18.1 µM
O=C(Nc1ccc(-c2ccc3ncn(Cc4ccc5c(c4)OCO5)c(=O)c3c2)cn1)c1ccccc1	NCI-H1975	CCK-8	72 h	> 10 µM
O=C(Nc1ccc(C(F)(F)F)cc1)Nc1nc2cc(-c3ccc4ncn(CCN5CCOCC5)c(=O)c4c3)ccc2s1	NCI-H1975	MTT	72 h	1.77 µM
